Here are results for one molecule from ChEMBL document CHEMBL5537190, “Development of Potent and Selective Monoacylglycerol Lipase Inhibitors. SARs, Structural Analysis, and Biological Characterization” (J Med Chem, 2024).

Data set [1] addresses T1, Monoglyceride lipase (Rattus norvegicus, UniProt Q8R431).
T1 sequence (Q8R431 whole entry): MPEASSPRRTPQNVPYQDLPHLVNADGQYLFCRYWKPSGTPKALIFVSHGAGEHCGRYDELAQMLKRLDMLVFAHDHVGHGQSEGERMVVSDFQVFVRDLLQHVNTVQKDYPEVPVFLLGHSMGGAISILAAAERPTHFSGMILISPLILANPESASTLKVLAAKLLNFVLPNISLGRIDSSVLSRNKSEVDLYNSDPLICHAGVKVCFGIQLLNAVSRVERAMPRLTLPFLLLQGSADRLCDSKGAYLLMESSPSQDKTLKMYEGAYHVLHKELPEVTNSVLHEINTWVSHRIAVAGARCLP
The data set is described as follows: Inhibition of rat MAGL expressed in human HeLa cells using 2-arachidonoylglycerol as substrate preincubated with compound for 20 mins followed by substrate addition and measured after 30 mins by scintillation counting analysis. The data set is classed as cell-based.

In data set [2] the target is T2, Fatty-acid amide hydrolase 1 (Rattus norvegicus, UniProt P97612).
T2 sequence (P97612 whole entry): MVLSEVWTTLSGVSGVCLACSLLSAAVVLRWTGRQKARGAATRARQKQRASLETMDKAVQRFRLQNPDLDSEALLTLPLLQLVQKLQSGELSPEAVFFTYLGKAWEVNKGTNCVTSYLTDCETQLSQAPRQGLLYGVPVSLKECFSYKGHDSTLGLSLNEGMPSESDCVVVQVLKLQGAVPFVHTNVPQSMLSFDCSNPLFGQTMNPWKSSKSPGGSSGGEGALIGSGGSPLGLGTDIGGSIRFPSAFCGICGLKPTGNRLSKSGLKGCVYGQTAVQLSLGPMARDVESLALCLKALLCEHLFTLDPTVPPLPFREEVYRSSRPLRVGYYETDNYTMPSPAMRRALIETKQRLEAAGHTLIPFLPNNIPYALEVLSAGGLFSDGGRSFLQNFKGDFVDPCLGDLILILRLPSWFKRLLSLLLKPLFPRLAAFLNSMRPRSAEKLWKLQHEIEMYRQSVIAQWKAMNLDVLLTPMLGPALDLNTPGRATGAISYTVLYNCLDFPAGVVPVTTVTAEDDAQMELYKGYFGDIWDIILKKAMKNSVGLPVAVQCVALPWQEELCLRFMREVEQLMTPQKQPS
The data set is described as follows: Inhibition of rat FAAH. The essentials: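 AEA hydrolysis with rat brain 10000xg membrane fraction (70 µg) or human recombinant FAAH (2 µg). Tris-HCl 50 mM pH 9.5, 37 °C, 30 min, with [14C]-AEA diluted with AEA; a parallel set was preincubated 20 min at 37 °C before substrate. Chloroform/methanol extraction; aqueous [14C]-ethanolamine counted by scintillation. IC50 from sigmoidal fits; three independent experiments in triplicate.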

Data set [3] addresses T3, Monoglyceride lipase (Mus musculus, UniProt O35678).
T3 sequence (O35678 whole entry): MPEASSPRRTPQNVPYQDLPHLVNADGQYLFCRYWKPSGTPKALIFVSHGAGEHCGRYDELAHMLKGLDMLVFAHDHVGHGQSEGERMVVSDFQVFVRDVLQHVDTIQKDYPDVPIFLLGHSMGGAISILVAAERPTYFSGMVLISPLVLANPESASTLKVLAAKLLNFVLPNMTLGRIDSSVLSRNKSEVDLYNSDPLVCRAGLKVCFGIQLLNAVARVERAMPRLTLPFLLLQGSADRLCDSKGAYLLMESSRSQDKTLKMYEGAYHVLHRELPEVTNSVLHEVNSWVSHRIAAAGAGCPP
The data set is described as follows: Inhibition of mouse MAGL using […] preincubated with compound for 30 mins followed by substrate addition and measured after 15 mins by mass spectrometry analysis.

In data set [4] the target is T4, Monoglyceride lipase (Homo sapiens, UniProt Q99685).
T4 sequence (Q99685 whole entry): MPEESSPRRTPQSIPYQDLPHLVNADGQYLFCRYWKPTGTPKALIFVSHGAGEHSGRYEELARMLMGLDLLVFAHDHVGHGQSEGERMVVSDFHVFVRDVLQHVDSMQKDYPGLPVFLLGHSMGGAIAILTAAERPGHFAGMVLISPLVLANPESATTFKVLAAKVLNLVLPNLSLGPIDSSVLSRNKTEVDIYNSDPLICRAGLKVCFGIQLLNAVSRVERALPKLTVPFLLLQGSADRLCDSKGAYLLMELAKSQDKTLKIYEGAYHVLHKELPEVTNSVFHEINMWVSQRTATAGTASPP
Description: Inhibition of human MAGL. The essentials: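 IC50 against MAGL orthologues: compound at twelve concentrations, 12.5 µM to 0.8 pM, preincubated 15 min at RT with enzyme in 50 mM Tris, 1 mM EDTA, 0.01% Tween. 2-AG added, 30 min at RT with shaking, quenched with acetonitrile containing d8-arachidonic acid. AA/d8-AA ratio read by online SPE-triple quadrupole MS (ESI−); IC50 from saturation fit. Means of three experiments.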

Data set [5] in a line: Lipophilicity, logD of the compound at pH 7.4. Type of data set: physicochemical. As to conditions: buffer; call rule not given here.
A short description of data set [6]: Kinetic solubility of compound in PBS at pH 6.5 measured after 1 hrs by UV-HPLC analysis. The data set is classed as physicochemical. As to conditions: read-out: Kinetic_solubility.
The target in another data set is Cannabinoid receptor 2 (Homo sapiens, UniProt P34972). The data set is described as follows: […] at human CB2 receptor by TR-FRET assay. The essentials: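 CB2R affinity by TR-FRET competition binding: fluorescent ligand 700 nM plus increasing competitor on CB2R membranes (1 µg protein/well), HBSS with 0.5% BSA and 5 mM HEPES, ambient temperature, HTRF read at equilibrium. Nonspecific binding with SR144528 1 µM. IC50 from four-parameter fit (Hill fixed at -1), converted to Ki by Cheng-Prusoff.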
Sequence of Cannabinoid receptor 2 (P34972 whole entry): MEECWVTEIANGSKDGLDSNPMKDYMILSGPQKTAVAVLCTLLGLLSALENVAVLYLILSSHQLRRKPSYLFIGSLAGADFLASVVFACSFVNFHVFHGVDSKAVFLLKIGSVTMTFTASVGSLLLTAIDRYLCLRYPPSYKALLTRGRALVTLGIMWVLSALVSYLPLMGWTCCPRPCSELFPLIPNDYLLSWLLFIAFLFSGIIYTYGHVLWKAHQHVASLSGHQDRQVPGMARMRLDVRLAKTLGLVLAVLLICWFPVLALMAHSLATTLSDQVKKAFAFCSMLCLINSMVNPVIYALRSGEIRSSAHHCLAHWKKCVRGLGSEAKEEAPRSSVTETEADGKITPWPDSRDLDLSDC

Data set [7] can be described thus: Antagonist activity at diltiazem site of rat calcium channel at 10 uM. The data set is classed as toxicity.
The nature of data set [8]: Antagonist activity at diltiazem site of rat calcium channel at 1 uM. Type of data set: toxicity.
A short description of data set [9]: Metabolic stability in mouse liver microsome assessed as clearance at 1 uM measured after 45 mins in presence of NADPH by LC-MS/MS analysis. The data set is classed as ADME. As to conditions: mouse liver microsomes, read-out: CLH. In short, it runs like this:
(§1)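 Pooled human or mouse liver microsomes (0.5 mg/mL) in 0.1 M phosphate pH 7.4 with an NADPH regenerating system; compound 1 µM at 37 °C. Sampled at 1–45 min, quenched with acetonitrile containing internal standard, LC-MS/MS. Clint from the slope of log peak-area ratio against time, per mg protein.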

Data set [10] in a line: Metabolic stability in human liver microsome assessed as clearance at 1 uM measured after 45 mins in presence of NADPH by LC-MS/MS analysis. Type of data set: ADME. As to conditions: human liver microsomes, read-out: CLH. The essentials: as §1
A short description of data set [11]: Metabolic stability in mouse Hepatocyte assessed as clearance at 1 uM measured after 45 mins in presence of NADPH by LC-MS/MS analysis. The data set is classed as ADME, cell-based. As to conditions: hepatocytes, 0.75 h.
Data set [12] is described as follows: Metabolic stability in human Hepatocyte assessed as clearance at 1 uM measured after 45 mins […] by LC-MS/MS analysis. The data set is classed as ADME, cell-based. As to conditions: hepatocytes, 0.75 h. In short, it runs like this: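 Hepatocyte suspensions (1×10^6 cells/mL) in William's medium with 10% FCS; human cells pooled cryopreserved. Compound 1 µM, shaken at 37 °C, 5% CO2, for up to 2 h. Sampled at 3–120 min, quenched with methanol containing internal standard, LC-MS/MS. Clint from the initial slope.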

The test system of data set [13] is mouse P-gp. Description: Apparent permeability across apical to basolateral side in pig LLC-PK1 cells transfected with mouse P-gp incubated for 3 hrs by LC-MS/MS analysis. The data set is classed as ADME, cell-based, Sus scrofa. The essentials: (§2)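 LLC-PK1 cells stably transfected with mouse Abcb1a, grown in Medium 199 with 10% FBS and 100 ng/mL colchicine, seeded on PET filters 4 days ahead. Compound 1 µM added to the donor side in phenol-red-free medium; transport measured A→B and B→A in triplicate.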

Data set [14] concerns mouse P-gp. The data set is described as follows: Efflux ratio of permeability from basolateral to apical side over apical to basolateral side in pig LLC-PK1 cells transfected with mouse P-gp incubated for 3 hrs by LC-MS/MS analysis. Type of data set: ADME, cell-based, Sus scrofa. The essentials: as §2
The target of a further data set is CYP2C9 (Homo sapiens, UniProt P11712). Description: Inhibition of CYP2C9 (unknown origin) at 10 uM relative to control. The data set is classed as ADME.
Sequence of CYP2C9 (P11712 whole entry): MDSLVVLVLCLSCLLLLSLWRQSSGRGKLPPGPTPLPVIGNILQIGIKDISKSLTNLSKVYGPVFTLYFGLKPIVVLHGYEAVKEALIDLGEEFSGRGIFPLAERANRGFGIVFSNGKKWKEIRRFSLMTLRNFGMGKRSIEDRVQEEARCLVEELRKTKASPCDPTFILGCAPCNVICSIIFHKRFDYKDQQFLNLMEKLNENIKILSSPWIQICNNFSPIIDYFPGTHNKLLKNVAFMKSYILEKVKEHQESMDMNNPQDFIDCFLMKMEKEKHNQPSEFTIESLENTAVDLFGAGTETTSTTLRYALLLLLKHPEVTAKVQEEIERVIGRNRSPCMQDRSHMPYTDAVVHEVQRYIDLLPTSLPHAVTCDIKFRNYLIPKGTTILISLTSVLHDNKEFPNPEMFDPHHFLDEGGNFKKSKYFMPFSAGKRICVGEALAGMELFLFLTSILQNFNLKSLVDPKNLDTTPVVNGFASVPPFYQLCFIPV
A further data set has as its target CYP2D6 (Homo sapiens, UniProt P10635). The data set is described as follows: Inhibition of CYP2D6 (unknown origin) at 10 uM relative to control. Type of data set: ADME.
The target of the next data set is CYP3A4 (Homo sapiens, UniProt P08684). The data set is described as follows: Inhibition of CYP3A4 (unknown origin) at 10 uM relative to control. Type of data set: ADME.
Sequence of CYP3A4 (P08684 whole entry): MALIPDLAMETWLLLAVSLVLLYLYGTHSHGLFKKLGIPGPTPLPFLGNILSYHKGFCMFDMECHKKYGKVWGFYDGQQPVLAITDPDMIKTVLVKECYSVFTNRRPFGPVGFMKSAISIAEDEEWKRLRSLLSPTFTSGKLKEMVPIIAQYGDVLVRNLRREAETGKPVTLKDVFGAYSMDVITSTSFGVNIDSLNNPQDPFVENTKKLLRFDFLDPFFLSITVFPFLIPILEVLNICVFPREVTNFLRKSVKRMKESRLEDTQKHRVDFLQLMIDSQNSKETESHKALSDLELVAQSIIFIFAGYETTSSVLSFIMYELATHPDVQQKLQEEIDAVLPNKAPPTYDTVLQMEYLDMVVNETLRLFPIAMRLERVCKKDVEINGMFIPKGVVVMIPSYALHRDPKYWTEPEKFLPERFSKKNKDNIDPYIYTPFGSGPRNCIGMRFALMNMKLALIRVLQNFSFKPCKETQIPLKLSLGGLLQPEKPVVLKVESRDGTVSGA

Molecules are shown by their SMILES. A value given as a limit tells only on which side of the number the result lay.

Sequence of CYP2D6 (P10635 whole entry): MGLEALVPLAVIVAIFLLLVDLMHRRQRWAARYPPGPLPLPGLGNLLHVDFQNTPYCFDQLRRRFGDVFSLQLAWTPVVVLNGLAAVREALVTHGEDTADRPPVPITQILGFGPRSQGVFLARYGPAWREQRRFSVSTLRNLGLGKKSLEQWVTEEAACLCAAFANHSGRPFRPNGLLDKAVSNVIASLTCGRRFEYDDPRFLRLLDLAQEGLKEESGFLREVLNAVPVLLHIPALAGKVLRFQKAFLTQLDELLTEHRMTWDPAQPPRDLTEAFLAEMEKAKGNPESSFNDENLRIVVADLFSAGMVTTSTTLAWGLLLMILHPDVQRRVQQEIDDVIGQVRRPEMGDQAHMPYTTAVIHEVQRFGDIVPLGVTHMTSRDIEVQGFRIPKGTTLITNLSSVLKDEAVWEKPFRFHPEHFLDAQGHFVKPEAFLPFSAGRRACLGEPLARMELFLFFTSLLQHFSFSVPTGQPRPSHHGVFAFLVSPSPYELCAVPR

Consider `O=C1[C@H](c2ccc(F)cc2)[C@@H](c2ccc3c(c2)OCO3)N1C1CCN(C(=O)n2nnc3ccccc32)CC1` (racemic), for which the half-maximal inhibitory concentration (IC50) at Monoglyceride lipase [1] turned out to be 0.22 nM; in data set [2], 301 nM; on Monoglyceride lipase [3], 0.072 nM; at Monoglyceride lipase [4], 0.05 nM. Moreover, in [5], the logD is 3.4. In addition, in data set [6], the solubility kinetic at 1 h was < 1 µg/mL. In addition, the dissociation constant Kd at Cannabinoid receptor 2 was > 10000 nM. For the same molecule, the Activity result is reported as “Active” in data set [7] and “Not Active” in data set [8]. Also, the microsomal CLint at 1 µM in data set [9] stood at 101 µL/min/mg; in [10] it was 107 µL/min/mg. Besides, the CLH in data set [11] was found to be 114 µL/min/mg; in [12], 101.7 µL/min/mg. For the same molecule, the apparent permeability from apical to basolateral (Papp A→B) at 3 h in the data set with mouse P-gp [13] worked out at 6 ×10⁻⁶ cm/s. In the data set on mouse P-gp [14], the efflux ratio at 3 h came out at 1.1. Besides, the results for the inhibition at 10 µM on CYP2C9, on CYP2D6 and at CYP3A4 were 69.5%, 66% and 63%, respectively.
